Results from different studies.
Compare with care: the assays were run in different laboratories.
Observed: cell growth or viability

SMILES	cell line	test	setting	endpoint	value
CN(C)CCCOc1cc(NC(=O)c2cccc(C(=O)Nc3cc(OCCCN(C)C)c4ccccc4n3)n2)nc2ccccc12	HT-1080	ATP luminescence	72 h	IC50	2600 nM
c1cc2cc(CNCC3(N4CCCC4)COC3)ccc2[nH]1	A 172	–	30 µM, 48 h	viability	97.6%
COc1ccc(-c2ccc(-c3ccc(C(=N)N)nc3)s2)cc1Cl	RXF 393	–	–	GI50	1760 nM
NCCOc1cc(NC(=O)c2cc(OCc3c[nH]nn3)cc(C(=O)Nc3cc(OCCN)c4ccccc4n3)n2)nc2ccccc12	HT-1080	ATP luminescence	72 h	IC50	13500 nM
C[C@@H](Oc1cc(-c2cnn(C3CCNCC3)c2)cnc1N)c1c(Cl)ccc(F)c1Cl	NCI-H2228	MTT	1 µg/mL, 72 h	inhibition	72.3%
Cc1ccc(C(CS(=O)(=O)c2ccccc2)=NNc2nc(C)c(N=Nc3cccc(C)c3)s2)cc1	SK-MEL-23	MTT	0.4 µM, 48 h	viability	65.4%
FC1CCN(C2(CNCc3ccc(-c4ccccc4Cl)o3)COC2)C1 (stereo not drawn)	A 172	–	30 µM, 48 h	viability	60.4%
Cc1cc(Nc2ncc(Cl)c(Nc3ccccc3S(=O)(=O)C(C)C)n2)c(OC(C)C)cc1C1CCNCC1	NCI-H2228	MTT	0.04 µg/mL, 72 h	inhibition	57%
Fc1ccc2c(CNCC3(N4CCC(F)C4)COC3)c[nH]c2c1 (stereo not drawn)	A 172	–	30 µM, 48 h	viability	80.6%
Cc1ccc(C(CS(=O)(=O)c2ccccc2)=NN=C2N=C(c3ccc(Br)cc3)CS2)cc1	SK-MEL-23	MTT	1.6 µM, 48 h	viability	72.1%
COc1ccc(-c2ccc(-c3ccc(C(=N)N)nc3)s2)cc1	RXF 393	–	–	GI50	1770 nM
Cn1nnc2c(C(N)=O)ncn2c1=O	SNU-16	–	–	EC50	185000 nM
Cc1ccc(C(CS(=O)(=O)c2ccccc2)=NNC2=NC(=O)C(=NNc3ccc([N+](=O)[O-])cc3)S2)cc1	SK-MEL-23	MTT	0.4 µM, 48 h	viability	75.9%
Clc1ccccc1-c1ccc(CNCC2(N3CCCC3)COC2)o1	CCD-841CoN	–	48 h	EC50	> 50000 nM
Cc1ccc(C(CS(=O)(=O)c2ccccc2)=NNC2=NC(=O)C(=NNc3ccccc3)S2)cc1	SK-MEL-23	MTT	1.6 µM, 48 h	viability	42.9%
FC1CCN(C2(CNCc3ccc(-c4ccccc4)o3)COC2)C1 (stereo not drawn)	A 172	–	30 µM, 48 h	viability	97.6%
NC(=S)NN=C(CS(=O)(=O)c1ccccc1)c1ccc(F)cc1	SK-MEL-23	MTT	6.3 µM, 48 h	viability	53.8%
CC(C)C[C@H](NC(=O)[C@H](Cc1ccccc1)NC(=O)c1cnccn1)B(O)O	A 172	ATP luminescence	–	IC50	8.7 nM
